In ChEMBL document CHEMBL1629618, “SOS regulation of qnrB expression” (2009):

Legend:
Format in all cases: functional
Escherichia coli [1] = assay: Induction of qnrB1 gene expression in lexA- and recA- positive Escherichia coli J53 at 0.2 ug/ml after 30 mins by quantitative PCR method relative to control
Procedure, shortened: (§1)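 Plasmid-bearing strains grown in triplicate in LB broth at 37°C to exponential phase. At OD600 0.08 to 0.1, mitomycin C 0.2 μg/ml was added, with one culture left untreated as control. RNA was stabilised, extracted and DNase-treated, then reverse-transcribed with gene-specific reverse primers for real-time qPCR. Levels were calculated by 2−ΔΔCT relative to the unsupplemented control. Experiments repeated at least twice.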

Escherichia coli [2] = assay: Induction of qnrB4 gene expression in recA-positive lexA deficient Escherichia coli AB1157 expressing deffective lexA gene at 0.2 ug/ml after 30 mins by quantitative PCR method relative to control; procedure, shortened: as §1
Escherichia coli [3] = assay: Induction of qnrA1 gene expression in lexA- and recA- positive Escherichia coli J53 at 0.2 ug/ml after 30 mins by quantitative PCR method relative to control; procedure, shortened: as §1
Escherichia coli [4] = assay: Induction of qnrB1 gene expression in lexA- and recA- positive Escherichia coli J53 at 0.2 ug/ml after 15 mins by quantitative PCR method relative to control; procedure, shortened: as §1
Escherichia coli [5] = assay: Induction of qnrB4 gene expression in lexA- and recA- positive Escherichia coli J53 at 0.2 ug/ml after 30 mins by quantitative PCR method relative to control; procedure, shortened: as §1
Escherichia coli [6] = assay: Induction of qnrB4 gene expression in lexA- and recA- positive Escherichia coli J53 at 0.2 ug/ml after 15 mins by quantitative PCR method relative to control; procedure, shortened: as §1
Escherichia coli [7] = assay: Induction of qnrB4 gene expression in recA-positive Escherichia coli DM49 expressing protease-resistant lexA at 0.2 ug/ml after 30 mins by quantitative PCR method relative to control; procedure, shortened: as §1
Escherichia coli [8] = assay: Induction of qnrB4 gene expression in lexA- and recA- positive Escherichia coli AB1157 at 0.2 ug/ml after 30 mins by quantitative PCR method relative to control; procedure, shortened: as §1

## CO[C@@]12[C@H](COC(N)=O)C3=C(C(=O)C(C)=C(N)C3=O)N1C[C@@H]1N[C@@H]12 [MITOMYCIN]
Escherichia coli [1]
  fold change (FC): 2.8
Escherichia coli [2]
  fold change (FC): 1
Escherichia coli [3]
  fold change (FC): 0.9
Escherichia coli [4]
  fold change (FC): 2.6
Escherichia coli [5]
  fold change (FC): 7.9
Escherichia coli [6]
  fold change (FC): 8.2
Escherichia coli [7]
  fold change (FC): 1
Escherichia coli [8]
  fold change (FC): 2
